The source of these data is ChEMBL document CHEMBL1129071, “Probes for narcotic receptor-mediated phenomena. 21. Novel derivatives of 3-(1,2,3,4,5,11-hexahydro-3-methyl-2,6-methano-6H-azocino[4,5-b]indol- 6-yl)-phenols with improved delta opioid receptor selectivity” (J Med Chem, 1996).

Assay [1] deals with Delta-type opioid receptor (Rattus norvegicus, UniProt P33533). Description: Inhibition of [3H]- DADLE binding to Rat brain Opioid receptor delta 1.
Assay [2] has as its target Kappa-type opioid receptor (Cavia porcellus, UniProt P41144). The assay is described as follows: Inhibition of [3H]- U69,593 binding to Guinea pig Opioid receptor kappa 1.
Assay [3] can be described thus: Relative affinity for […] opioid receptors.
Assay [4] can be described thus: Relative affinity for mouse vas deferens (delta receptor) and guinea pig ileum (mu receptor). Type of assay: tissue-based. In short, it runs like this:
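GPI/MVD IC50 ratio from the electrically stimulated guinea pig ileum and mouse vas deferens bioassays. Both tissues are stimulated at 0.1 Hz and supramaximal voltage, with cumulative agonist dosing.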

Assay [5] addresses T1, Mu-type opioid receptor (Rattus norvegicus, UniProt P33535). Description: Inhibition of [3H]- DAMGO binding to Rat brain Opioid receptor mu 1. A digest of the protocol: (§1)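 Rat brain membranes labeled with [3H]DAMGO (1–3 nM), incubated 4 h at 25 °C in 50 mM Tris-HCl pH 7.4 with protease inhibitor cocktail. Nonspecific binding defined by 20 µM levallorphan. Displacement uses 8–10 test concentrations, run twice, diluted in 10 mM Tris pH 7.4 with 1 mg/mL BSA from 1 mM stocks containing 10% DMSO. IC50 and slope factor from curve fitting.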

The target in assay [6] is Mu-type opioid receptor (Cavia porcellus, UniProt P97266). The assay is described as follows: Agonistic activity for Opioid receptor mu 1 as inhibitory activity towards electrically stimulated guinea pig ileum. In kind it is functional, tissue-based. A digest of the protocol: (§2)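 Electrically stimulated smooth muscle bioassay. Guinea pig ileum longitudinal muscle-myenteric plexus strips come from male Hartley guinea pigs (250–500 g); vas deferens from male ICR mice (25–40 g). Tissues sit in 37 °C oxygenated Krebs bicarbonate (Mg-free for MVD) at 1 g tension (0.5 g MVD). Stimulation is 0.1 Hz, 0.4 ms pulses (2 ms MVD), supramaximal voltage.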

Assay [7] concerns the target Delta-type opioid receptor (Mus musculus, UniProt P32300). Description: Agonistic activity towards Opioid receptor delta 1 as inhibitory activity towards electrically stimulated mouse vas deferens. In kind it is functional, tissue-based. In short, it runs like this:
as §2

Assay [8] has as its target Delta-type opioid receptor (Mus musculus) (UniProt P32300). Description: Agonistic activity towards Opioid receptor delta 1 was determined by evaluating the inhibitory activity towards electrically stimulated mouse vas deferens. Type of assay: functional, tissue-based. Particulars: concentration not given here. A digest of the protocol: as §2
Assay [9] concerns the target Mu-type opioid receptor (Cavia porcellus) (UniProt P97266). The assay is described as follows: Agonistic activity (30 uM) towards mu opioid receptor was determined by evaluating the inhibitory activity towards electrically stimulated guinea pig ileum. In kind it is functional, tissue-based. In short, it runs like this:
as §2

The target in assay [10] is T1, Mu-type opioid receptor. Description: Compound was evaluated for Inhibition of Radio Ligand binding of [3H]- DAMGO at Rat brain Opioid receptor mu 1 binding site. In short, it runs like this:
as §1

Sequence of Delta-type opioid receptor (Mus musculus, UniProt P32300) (P32300 whole entry): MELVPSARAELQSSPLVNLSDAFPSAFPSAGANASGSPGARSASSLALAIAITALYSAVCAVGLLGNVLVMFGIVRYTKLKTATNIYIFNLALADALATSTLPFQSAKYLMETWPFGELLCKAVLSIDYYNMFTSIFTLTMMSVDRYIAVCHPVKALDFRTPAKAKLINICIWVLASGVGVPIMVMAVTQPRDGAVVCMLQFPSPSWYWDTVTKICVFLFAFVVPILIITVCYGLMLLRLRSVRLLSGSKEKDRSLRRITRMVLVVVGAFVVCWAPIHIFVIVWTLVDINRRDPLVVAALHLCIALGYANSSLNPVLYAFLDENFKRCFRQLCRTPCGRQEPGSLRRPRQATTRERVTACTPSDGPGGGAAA
Sequence of Mu-type opioid receptor (Cavia porcellus, UniProt P97266) (P97266 whole entry): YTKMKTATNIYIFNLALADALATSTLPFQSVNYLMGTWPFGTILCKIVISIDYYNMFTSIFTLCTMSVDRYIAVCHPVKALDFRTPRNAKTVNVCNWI
Sequence of Delta-type opioid receptor (Rattus norvegicus, UniProt P33533) (P33533 whole entry): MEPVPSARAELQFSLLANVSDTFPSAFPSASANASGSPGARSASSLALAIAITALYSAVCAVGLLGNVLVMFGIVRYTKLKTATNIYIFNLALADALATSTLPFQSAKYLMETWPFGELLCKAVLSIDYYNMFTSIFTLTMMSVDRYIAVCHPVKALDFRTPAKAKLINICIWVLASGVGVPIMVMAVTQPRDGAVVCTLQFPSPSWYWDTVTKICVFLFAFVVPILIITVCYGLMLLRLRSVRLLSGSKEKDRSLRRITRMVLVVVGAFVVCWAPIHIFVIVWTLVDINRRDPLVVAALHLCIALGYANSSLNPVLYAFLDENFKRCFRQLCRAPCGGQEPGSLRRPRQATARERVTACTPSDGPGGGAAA
Sequence of Kappa-type opioid receptor (P41144 whole entry): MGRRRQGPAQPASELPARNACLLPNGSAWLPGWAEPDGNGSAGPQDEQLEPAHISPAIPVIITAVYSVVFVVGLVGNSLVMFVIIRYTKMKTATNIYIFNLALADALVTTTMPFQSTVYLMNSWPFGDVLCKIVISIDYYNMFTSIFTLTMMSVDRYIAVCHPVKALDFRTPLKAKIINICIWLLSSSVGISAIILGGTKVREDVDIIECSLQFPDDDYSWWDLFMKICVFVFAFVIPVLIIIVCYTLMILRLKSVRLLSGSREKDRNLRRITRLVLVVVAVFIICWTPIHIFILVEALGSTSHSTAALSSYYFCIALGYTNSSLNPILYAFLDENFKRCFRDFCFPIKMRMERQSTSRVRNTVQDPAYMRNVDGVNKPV
T1 sequence (P33535 whole entry): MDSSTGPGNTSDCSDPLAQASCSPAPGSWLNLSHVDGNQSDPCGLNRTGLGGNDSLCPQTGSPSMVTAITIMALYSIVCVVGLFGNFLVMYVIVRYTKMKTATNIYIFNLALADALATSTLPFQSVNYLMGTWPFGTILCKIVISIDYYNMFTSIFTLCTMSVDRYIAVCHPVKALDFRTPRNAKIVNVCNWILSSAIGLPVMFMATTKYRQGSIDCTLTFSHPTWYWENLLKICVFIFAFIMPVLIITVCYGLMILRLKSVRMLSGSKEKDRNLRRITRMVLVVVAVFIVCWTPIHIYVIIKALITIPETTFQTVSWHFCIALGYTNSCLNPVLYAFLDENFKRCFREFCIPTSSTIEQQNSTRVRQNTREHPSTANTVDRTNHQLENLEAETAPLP
Sequence of Delta-type opioid receptor (Mus musculus) (P32300 whole entry): as the sequence (P32300 whole entry) above
Sequence of Mu-type opioid receptor (Cavia porcellus) (P97266 whole entry): as the sequence (P97266 whole entry) above

Take `CN1CCC2(c3ccccc3)CC1Cc1[nH]c3ccccc3c12` (racemic): the IC50 in [1] is 1970 nM; in assay [2], above 10000 nM. Moreover, the Ratio in assay [3] is 5.08.

Consider `CN1CCC2(c3cccc(O)c3)CC(=O)CC1C2` (racemic), for which the Ratio in assay [3] worked out at 2.81.

On to `CN1CCC2(c3cccc(O)c3)CC(=O)CC1C2` (stereo not given), for which the Ratio in assay [3] turned out to be 4.46.

For the compound `COc1cccc2c3c([nH]c12)CC1CC3(c2cccc(O)c2)CCN1C` (single isomer, unassigned; (-)) [listing 1 of 2 here], the figures for the Ratio in [3] and in assay [4] were 402 and 17.5, respectively.

Consider `COc1ccc2[nH]c3c(c2c1)C1(c2cccc(O)c2)CCN(C)C(C3)C1` (stereo in doubt; (-)-11) [listing 1 of 2 here], for which the IC50 in assay [1] is 144 nM; in assay [5], 474 nM; in [2] it was above 2500 nM; in assay [6], 25900 nM.

On to `COc1ccc2[nH]c3c(c2c1)C1(c2cccc(O)c2)CCN(C)C(C3)C1` (racemic) [listing 1 of 2 here], for which the IC50 in [7] is 4370 nM; in assay [1], 90.1 nM; in assay [5], 24.2 nM; in [2], above 1000 nM; in assay [6], 6770 nM.

Take `COc1ccc2c3c([nH]c2c1)CC1CC3(c2cccc(O)c2)CCN1C` (racemic): the IC50 in assay [7] was 118 nM; in [1], 6.3 nM; in [5], 48.4 nM; in assay [2], above 1000 nM; in assay [6], 862 nM. Moreover, the figures for the Ratio in assay [3] and in assay [4] were above 159 and 7.3, respectively.

Regarding `COc1ccc2[nH]c3c(c2c1)C1(c2cccc(O)c2)CCN(C)C(C3)C1` (racemic) [listing 2 of 2 here], the Ratio in [3] is 11.1; in assay [4] it was 1.5.

Regarding `COc1cccc2c3c([nH]c12)CC1CC3(c2cccc(O)c2)CCN1C` (racemic) [listing 1 of 2 here], the IC50 is 270 nM in [7]; 8.7 nM in assay [1]; 28.8 nM in [5]; 3960 nM in assay [2]; 1950 nM in assay [6].

In the case of `COc1cccc2c3c([nH]c12)CC1CC3(c2cccc(O)c2)CCN1C` (racemic) [listing 2 of 2 here], the Ratio came out at 455 in [3] and 7.2 in [4].

Compound `COc1ccc2[nH]c3c(c2c1)C1(c2cccc(O)c2)CCN(C)C(C3)C1` (stereo in doubt; (-)-11) [listing 2 of 2 here] yielded an inhibition in assay [8] of 0%. Further, the Ratio in [3] was found to be 17.4.

Consider `C=CCN1C[C@H](C)N([C@H](c2ccc(C(=O)N(CC)CC)cc2)c2cccc(OC)c2)C[C@H]1C` [SNC-80], for which the concentration for half-maximal inhibition (IC50) in assay [5] is 2470 nM; in [2], above 1000 nM; in assay [6] it was 5460 nM.

For `CC(C)C[C@@H](NC(=O)[C@H](Cc1ccccc1)NC(=O)CNC(=O)[C@@H](C)NC(=O)[C@@H](N)Cc1ccc(O)cc1)C(=O)O` [DADLE], the IC50 in [2] was 4400 nM. This counts as single-digit micromolar.

On to `COc1ccc2c3c([nH]c2c1)C[C@@H]1C[C@@]3(c2cccc(O)c2)CCN1C`, for which the IC50 in [7] is 49 nM; in [1] it was 3.7 nM; in [5], 66.4 nM; in assay [2] it was 1160 nM. For the same compound, the inhibition in [9] was 38%. Further, the Ratio in assay [3] is 314; in assay [4] it was above 612.

On to `CN1CC[C@]2(c3cccc(O)c3)C[C@H]1Cc1[nH]c3ccccc3c12`, for which the IC50 in [7] was determined as 393 nM; in assay [1], 5.6 nM; in [10], 14.2 nM; in assay [6], 2350 nM. In addition, the Ratio in [4] amounted to 6.

Regarding `COc1cccc2c3c([nH]c12)CC1CC3(c2cccc(O)c2)CCN1C` (single isomer, unassigned; (-)) [listing 2 of 2 here], the IC50 in assay [7] was 165 nM; in [1], 4.4 nM; in [5], 29.4 nM; in assay [2], 1770 nM; in [6], 2890 nM.

In general, IC50 refers to the concentration at which inhibition is half-maximal. Low values mean higher potency, high ones lower potency. Broadly, the inhibition is the relative decrease from the control value, in per cent. Higher therefore signals strong suppression.
